Marks after values point to notes of the source that are not given here.
Experiment: Phase I safety and tolerability, weekly
Format: in vivo, human
How it was run: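 Oral weekly dose escalation followed a 3+3 design (planned 90, 135, 200, 300mg, intermediate doses allowed), then a modified toxicity-probability-interval confirmation stage. A DLT was any drug-related CTCAE v3.0 ≥G4 hematological, ≥G3 febrile neutropenia or ≥G3 non-hematological toxicity. Safety visits, glucose, C-peptide and HbA1c monitoring followed a fixed schedule; AEs were graded by CTCAE v3.0.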

[1] = 200mg QW, G3, cycle 1, dose-limiting toxicity

NC1(c2ccc(-c3nc4ccn5c(=O)[nH]nc5c4cc3-c3ccccc3)cc2)CCC1 [MK-2206]
Diarrhea, number of AEs (200mg QW, G3, cycle 1): 0 (0)
Dry skin, number of AEs (200mg QW, G3, cycle 1): 0 (0)
Dysgeusia, number of AEs (200mg QW, G3, cycle 1): 0 (0)
Fatigue, number of AEs (200mg QW, G3, cycle 1): 0 (0)
Nausea, number of AEs (200mg QW, G3, cycle 1): 0 (0)
Pruritus, number of AEs (200mg QW, G3, cycle 1): 0 (0)
Stomatitis, number of AEs (200mg QW, G3, cycle 1): 0 (0)
Vomiting, number of AEs (200mg QW, G3, cycle 1): 0 (0)
Dermatitis acneiform, number of AEs [1]: 1^c (1)
Rash (all rash terms collated), number of AEs [1]: 3^c (3)
Anorexia, number of AEs (250mg QW, G1, all cycles): 0 (0)
Dermatitis acneiform, number of AEs (250mg QW, G1, all cycles): 0 (0)
Diarrhea, number of AEs (250mg QW, G1, all cycles): 0 (0)
Dysgeusia, number of AEs (250mg QW, G1, all cycles): 0 (0)
Fatigue, number of AEs (250mg QW, G1, all cycles): 0 (0)
Nausea, number of AEs (250mg QW, G1, all cycles): 0 (0)
Pruritus, number of AEs (250mg QW, G1, all cycles): 0 (0)
Stomatitis, number of AEs (250mg QW, G1, all cycles): 2
Vomiting, number of AEs (250mg QW, G1, all cycles): 0 (0)
Anorexia, number of AEs (250mg QW, G1, cycle 1): 0 (0)
Dermatitis acneiform, number of AEs (250mg QW, G1, cycle 1): 0 (0)
Diarrhea, number of AEs (250mg QW, G1, cycle 1): 0 (0)
Dysgeusia, number of AEs (250mg QW, G1, cycle 1): 0 (0)
Fatigue, number of AEs (250mg QW, G1, cycle 1): 0 (0)
Nausea, number of AEs (250mg QW, G1, cycle 1): 0 (0)
Pruritus, number of AEs (250mg QW, G1, cycle 1): 0 (0)
Stomatitis, number of AEs (250mg QW, G1, cycle 1): 1
Vomiting, number of AEs (250mg QW, G1, cycle 1): 0 (0)
Anorexia, number of AEs (250mg QW, G2, all cycles): 0 (0)
Dermatitis acneiform, number of AEs (250mg QW, G2, all cycles): 0 (0)
Diarrhea, number of AEs (250mg QW, G2, all cycles): 0 (0)
Dry skin, number of AEs (250mg QW, G2, all cycles): 0 (0)
Dysgeusia, number of AEs (250mg QW, G2, all cycles): 0 (0)
Fatigue, number of AEs (250mg QW, G2, all cycles): 0 (0)
Nausea, number of AEs (250mg QW, G2, all cycles): 0 (0)
Pruritus, number of AEs (250mg QW, G2, all cycles): 0 (0)
Rash (all rash terms collated), number of AEs (250mg QW, G2, all cycles): 2
Stomatitis, number of AEs (250mg QW, G2, all cycles): 0 (0)
Vomiting, number of AEs (250mg QW, G2, all cycles): 0 (0)
Anorexia, number of AEs (250mg QW, G2, cycle 1): 0 (0)
Dermatitis acneiform, number of AEs (250mg QW, G2, cycle 1): 0 (0)
Diarrhea, number of AEs (250mg QW, G2, cycle 1): 0 (0)
Dry skin, number of AEs (250mg QW, G2, cycle 1): 0 (0)
Dysgeusia, number of AEs (250mg QW, G2, cycle 1): 0 (0)
Fatigue, number of AEs (250mg QW, G2, cycle 1): 0 (0)
Nausea, number of AEs (250mg QW, G2, cycle 1): 0 (0)
Pruritus, number of AEs (250mg QW, G2, cycle 1): 0 (0)
Rash (all rash terms collated), number of AEs (250mg QW, G2, cycle 1): 1
Stomatitis, number of AEs (250mg QW, G2, cycle 1): 0 (0)
Vomiting, number of AEs (250mg QW, G2, cycle 1): 0 (0)
Anorexia, number of AEs (250mg QW, G3, all cycles): 0 (0)
Dermatitis acneiform, number of AEs (250mg QW, G3, all cycles): 0 (0)
Diarrhea, number of AEs (250mg QW, G3, all cycles): 0 (0)
Dry skin, number of AEs (250mg QW, G3, all cycles): 0 (0)
Dysgeusia, number of AEs (250mg QW, G3, all cycles): 0 (0)
Fatigue, number of AEs (250mg QW, G3, all cycles): 0 (0)
Nausea, number of AEs (250mg QW, G3, all cycles): 0 (0)
Pruritus, number of AEs (250mg QW, G3, all cycles): 0 (0)
Rash (all rash terms collated), number of AEs (250mg QW, G3, all cycles): 2^c (2)
Stomatitis, number of AEs (250mg QW, G3, all cycles): 0 (0)
Vomiting, number of AEs (250mg QW, G3, all cycles): 0 (0)
Anorexia, number of AEs (250mg QW, G3, cycle 1): 0 (0)
Dermatitis acneiform, number of AEs (250mg QW, G3, cycle 1): 0 (0)
Diarrhea, number of AEs (250mg QW, G3, cycle 1): 0 (0)
Dry skin, number of AEs (250mg QW, G3, cycle 1): 0 (0)
Dysgeusia, number of AEs (250mg QW, G3, cycle 1): 0 (0)
Fatigue, number of AEs (250mg QW, G3, cycle 1): 0 (0)
Nausea, number of AEs (250mg QW, G3, cycle 1): 0 (0)
Pruritus, number of AEs (250mg QW, G3, cycle 1): 0 (0)
Stomatitis, number of AEs (250mg QW, G3, cycle 1): 0 (0)
Vomiting, number of AEs (250mg QW, G3, cycle 1): 0 (0)
Rash (all rash terms collated), number of AEs (250mg QW, G3, cycle 1, dose-limiting toxicity): 2^c (2)
Anorexia, number of AEs (300mg QW, G1, all cycles): 0 (0)
Dermatitis acneiform, number of AEs (300mg QW, G1, all cycles): 0 (0)
Diarrhea, number of AEs (300mg QW, G1, all cycles): 0 (0)
Dry skin, number of AEs (300mg QW, G1, all cycles): 0 (0)
Dysgeusia, number of AEs (300mg QW, G1, all cycles): 1 (1)
Fatigue, number of AEs (300mg QW, G1, all cycles): 1 (1)
Nausea, number of AEs (300mg QW, G1, all cycles): 1 (1)
Pruritus, number of AEs (300mg QW, G1, all cycles): 0 (0)
Stomatitis, number of AEs (300mg QW, G1, all cycles): 0 (0)
Vomiting, number of AEs (300mg QW, G1, all cycles): 0 (0)
Anorexia, number of AEs (300mg QW, G1, cycle 1): 0 (0)
Dermatitis acneiform, number of AEs (300mg QW, G1, cycle 1): 0 (0)
Diarrhea, number of AEs (300mg QW, G1, cycle 1): 0 (0)
Dry skin, number of AEs (300mg QW, G1, cycle 1): 0 (0)
Dysgeusia, number of AEs (300mg QW, G1, cycle 1): 1 (1)
Fatigue, number of AEs (300mg QW, G1, cycle 1): 1 (1)
Nausea, number of AEs (300mg QW, G1, cycle 1): 1 (1)
Pruritus, number of AEs (300mg QW, G1, cycle 1): 0 (0)
Stomatitis, number of AEs (300mg QW, G1, cycle 1): 0 (0)
Vomiting, number of AEs (300mg QW, G1, cycle 1): 0 (0)
Anorexia, number of AEs (300mg QW, G2, all cycles): 0 (0)
Dermatitis acneiform, number of AEs (300mg QW, G2, all cycles): 0 (0)
Diarrhea, number of AEs (300mg QW, G2, all cycles): 0 (0)
Dry skin, number of AEs (300mg QW, G2, all cycles): 0 (0)
Dysgeusia, number of AEs (300mg QW, G2, all cycles): 0 (0)
Fatigue, number of AEs (300mg QW, G2, all cycles): 0 (0)
Nausea, number of AEs (300mg QW, G2, all cycles): 0 (0)
Pruritus, number of AEs (300mg QW, G2, all cycles): 0 (0)
Rash (all rash terms collated), number of AEs (300mg QW, G2, all cycles): 2 (2)
Stomatitis, number of AEs (300mg QW, G2, all cycles): 1 (1)
Vomiting, number of AEs (300mg QW, G2, all cycles): 0 (0)
Anorexia, number of AEs (300mg QW, G2, cycle 1): 0 (0)
Dermatitis acneiform, number of AEs (300mg QW, G2, cycle 1): 0 (0)
Diarrhea, number of AEs (300mg QW, G2, cycle 1): 0 (0)
Dry skin, number of AEs (300mg QW, G2, cycle 1): 0 (0)
Dysgeusia, number of AEs (300mg QW, G2, cycle 1): 0 (0)
Fatigue, number of AEs (300mg QW, G2, cycle 1): 0 (0)
Nausea, number of AEs (300mg QW, G2, cycle 1): 0 (0)
Pruritus, number of AEs (300mg QW, G2, cycle 1): 0 (0)
Rash (all rash terms collated), number of AEs (300mg QW, G2, cycle 1): 2 (2)
Stomatitis, number of AEs (300mg QW, G2, cycle 1): 1 (1)
Vomiting, number of AEs (300mg QW, G2, cycle 1): 0 (0)
Anorexia, number of AEs (300mg QW, G3, all cycles): 0 (0)
Dermatitis acneiform, number of AEs (300mg QW, G3, all cycles): 0 (0)
Diarrhea, number of AEs (300mg QW, G3, all cycles): 0 (0)
Dry skin, number of AEs (300mg QW, G3, all cycles): 0 (0)
Dysgeusia, number of AEs (300mg QW, G3, all cycles): 0 (0)
Fatigue, number of AEs (300mg QW, G3, all cycles): 0 (0)
Nausea, number of AEs (300mg QW, G3, all cycles): 0 (0)
Pruritus, number of AEs (300mg QW, G3, all cycles): 0 (0)
Rash (all rash terms collated), number of AEs (300mg QW, G3, all cycles): 3^c (3)
Stomatitis, number of AEs (300mg QW, G3, all cycles): 0 (0)
Vomiting, number of AEs (300mg QW, G3, all cycles): 0 (0)
Anorexia, number of AEs (300mg QW, G3, cycle 1): 0 (0)
Dermatitis acneiform, number of AEs (300mg QW, G3, cycle 1): 0 (0)
Diarrhea, number of AEs (300mg QW, G3, cycle 1): 0 (0)
Dry skin, number of AEs (300mg QW, G3, cycle 1): 0 (0)
Dysgeusia, number of AEs (300mg QW, G3, cycle 1): 0 (0)
Fatigue, number of AEs (300mg QW, G3, cycle 1): 0 (0)
Nausea, number of AEs (300mg QW, G3, cycle 1): 0 (0)
Pruritus, number of AEs (300mg QW, G3, cycle 1): 0 (0)
Stomatitis, number of AEs (300mg QW, G3, cycle 1): 0 (0)
Vomiting, number of AEs (300mg QW, G3, cycle 1): 0 (0)
Rash (all rash terms collated), number of AEs (300mg QW, G3, cycle 1, dose-limiting toxicity): 3^c (3)
drug-related headaches, patients (QW schedule, 4/33): 12.1%
drug-related increased alanine aminotransferase levels, patients (QW schedule, 4/33): 12.1%
drug-related pruritus, patients (QW schedule, 4/33): 12.1%
C-peptide level increase during first cycle (range) (QW schedule, 4 patients with increase): 65.7%-166.6
drug-related stomatitis, patients (QW schedule, 5/33): 15.2%
drug-related decreased appetite, patients (QW schedule, 7/33): 21.2%
time to full resolution of DLTs from onset (QW schedule, 7 of 10 patients with DLTs): 1 to 2 weeks
drug-related vomiting, patients (QW schedule, 8/33): 24.2%
drug-related diarrhea, patients (QW schedule, 9/33): 27.3%
drug-related nausea, patients (QW schedule, 9/33): 27.3%
drug-related rash, patients (QW schedule, 14/33): 42.4%
drug-related fatigue, patients (QW schedule, 15/33): 45.5%
elevated blood glucose levels, patients (QW schedule, 19/33): 57.6%
drug-related AEs, patients (QW schedule, 22/33): 66.7%
post-cycle 1 HbA1c values (QW schedule, all patients assessed): < 7%
G1 hyperglycemia, patients (QW schedule, following 1 cycle, 1/33): 3.0%
DLTs resolved with sequelae of dry skin (QW schedule, of 10 patients with DLTs): 3 patients
patients with increased C-peptide levels during first cycle (QW schedule, patients assessed): 4 of 6
patients who discontinued for drug-related AEs (QW schedule, G3 rash, G3 complete atrioventricular block, G1 rash (n=1 each)): Three
